# A selection: hits, their analogues and other compounds. The true share with any hit is near 3.7%.
# Insulin prom inh – TRM-6 insulin promoter activity inhibition; AID 1273; actives 0.9% (n = 130,000); inhibition, % at 2 µM; TRM-6 cells (human fetal islet line), insulin promoter-eGFP reporter, imaging; reporter expression induced with tamoxifen;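 active = inhibition above the mean plus 3 SD, with well images judged a real hit on visual review, cut at about 60% in these data, passing the limit was not always enough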
# RAM inhibit – inhibitors of the yeast RAM network; S. cerevisiae dse1pr::URA3 reporter, 5-FOA growth OD615, 2 d; analog-sensitive cbk1-as2 kinase mutant strain; inhibition, % at 50 µM; actives 1.8% (n = 190,000);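 active = inhibition above a set limit, 3 SD over mean compound inhibition, cut at about 8.4% in these data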;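 note: 0% = DMSO-only wells with no growth and 100% = 10 µM 1-NA-PP1 full growth; inhibition rescues growth on 5-FOA so higher OD means more RAM inhibition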
# HMGR II inh – blocks class II HMG-CoA reductase of Enterococcus faecalis; purified E. faecalis HMGR, NADPH absorbance 340 nm kinetic; inhibition, % at 10 µM; actives 0.41% (n = 190,000); AID 1066;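 active = inhibition above a set limit, the median over all tested compounds plus 3 SD, cut at about 9.5% in these data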;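 note: enzyme runs in reverse so mevalonate oxidation gives rising NADPH absorbance; 0% = complete reaction with DMSO and 100% = background rate lacking mevalonate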
# BB579 growth dn – yeast BB579 growth reduction in restrictive medium; S. cerevisiae BB579 growth, OD615, 48 h; inhibition, % at 10 µM; actives 0.51% (n = 140,000);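 active = inhibition above a set limit, 3 SD over the mean compound inhibition, cut at about 44% in these data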
#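 controls = amphotericin B 10 µg/mL, positive | assay system = DeaD yeast strain BB579 | schedule = 48 h compound exposure at 30 °C after 4 h preincubation | detection = OD615 turbidity measurement | medium = restrictive CSMM-D medium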
# Yeast lifespan up – yeast lifespan extension; S. cerevisiae growth with nicotinamide, OD615; deaD strain in restrictive glucose medium; inhibition of the nicotinamide effect, % at 10 µM; actives 0.68% (n = 130,000); AID 775;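 active = inhibition above a set limit, placed 3 SD over the median of all compounds, cut at about 26% in these data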;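 note: 0% = nicotinamide-treated wells and 100% = cells grown without nicotinamide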
#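 Test system: DeaD-strain S. cerevisiae / Buffer or medium: restrictive glucose medium / Also added: nicotinamide 1.5 mM / Doses: one concentration, 10 µM, DMSO 0.25% / Schedule: 48 h at 30 °C / Signal: OD615 measurement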
# * = called active by the depositor; . = no result shown.
SMILES,Insulin prom inh,RAM inhibit,HMGR II inh,BB579 growth dn,Yeast lifespan up
CC(=O)CCc1c(C)c2cc(C)ccc2[nH]c1=O,70*,0,0,-31,-8
CC(C)Oc1ccccc1/C=N/Nc1ccccc1[N+](=O)[O-],55,8.5*,1,-39,-2
Oc1ccccc1N=Nc1nc(-c2ccccc2)c(-c2ccccc2)[nH]1,-1,8.6*,-3,10,-12
COC(=O)c1sccc1NC(=O)CSc1cc(Cl)ccc1Cl,-2,9.5*,-9,-34,-14
O=c1cc(/N=C/c2coc3c(ccc4ccccc43)c2=O)[nH]c(=S)[nH]1,-7,11*,-6,-36,4
COC(=O)c1ccccc1NC(=O)CC#N,-32,0,-8,0,-12
O=C(c1ccco1)N(Cc1cccc([N+](=O)[O-])c1)c1ccc(Br)cc1,.,9.3*,-1,.,.
Oc1c(Cl)cc(Cl)c2c1NCCC2,18,-1,0,99*,-26
CN(C)c1ccnc(N(Cc2ccccc2)Cc2ccccc2)c1C#N,17,2,0,-45,-2
CNc1oc(-c2cccc3ccccc23)nc1C#N,23,3,-2,-33,-15
CC(C)OC(=O)c1nnn(-c2nonc2N)c1CN1CCc2ccccc2C1,.,1,3,-63,26
Cc1nc([N+](=O)[O-])c(Br)n1CC(=O)c1ccc(Cl)cc1,69*,2,1,-67,-3
O=C(N/N=C1\CCc2ccccc21)c1ccccc1Cl,30,3,-4,-3,3
CC(=O)N/C(=C/c1ccc([N+](=O)[O-])cc1)C(=O)O,.,-1,-1,.,.
CON/C=N/C(=S)Nc1ncc(C(F)(F)F)cc1Cl,.,2,-2,.,.
N#CCCN/N=C(/Cc1nc2ccccc2[nH]1)c1ccc(Cl)cc1,-19,-1,9.9*,-46,-11
CC(C)(C)C(=O)Cn1ncc(Br)c(Br)c1=O,.,2,-2,.,.
COC(=O)CS(=O)(=O)c1ccsc1C(=O)Nc1ccc(F)cc1,64,2,4,.,.
CCOC(=O)c1[nH]c(C)c(C(=O)OCC(=O)N2CC(=O)Nc3ccccc32)c1C,.,2,-8,-5,1
c1ccc(-c2nc(-n3ccnc3)nc(-n3ccnc3)n2)cc1,-10,2,-3,74*,-29
COC(=O)Cn1nc(-c2ccc(C)cc2)c2ccccc2c1=O,11,1,4,.,.
CCc1cccc(C)c1NC(=S)N(CCN(C)C)C(C)c1cccnc1 (stereo not given),-31,-1,7,.,.
COc1ccc(OCCCC(=O)Nc2cccc([N+](=O)[O-])c2C)cc1,.,-1,-2,-23,-5
Cc1c(Cl)c([N+](=O)[O-])nn1CCCC(=O)Nc1c(C)n(C)n(-c2ccccc2)c1=O,33,1,-4,.,.
COc1ccc(N2C(=O)N(Cc3ccccc3F)c3ccccc3S2(=O)=O)cc1,-136,7,-5,.,.
SMILES,Insulin prom inh,RAM inhibit,HMGR II inh,BB579 growth dn,Yeast lifespan up
Cc1noc(C)c1COc1cccc(C(=O)OCCOc2ccc(F)cc2)c1,3,8.7*,-9,-17,-8
COc1cc(/C=C2\C(=O)ON=C2c2ccccc2)cc(Cl)c1O,.,-1,1,.,.
O=C(O)Cc1cn(Cc2ccc(F)cc2)c2ccccc12,29,-1,4,.,.
CC1(C)CC(=O)C(C(C2=C(O)CC(C)(C)CC2=O)c2ccc(Br)s2)C(=O)C1 (stereo not given),.,-1,6,-8,30*
Cc1cccc(NC(=O)C2(c3cccs3)CCOCC2)n1,.,2,0,-3,0
Cc1ccccc1Cc1c(C)nc2c(C(=O)NCc3ccco3)cnn2c1C,.,10*,-1,-46,-10
COc1ccc(Oc2nc(OC)cc(OC)n2)cc1,.,1,-1,.,.
CN(C)S(=O)(=O)c1cccc(NC(=O)COC(=O)CCSc2ccc(Cl)cc2)c1,.,8,7,-39,-2
CC(C)(C)C(=O)CSc1nc(N)cc(=O)[nH]1,.,1,-1,.,.
C(=C\c1nc(-c2cccnc2)no1)/c1ccccc1,70*,1,-4,.,.
O=C(NCC1OCCCN1S(=O)(=O)c1cc(F)ccc1F)C(=O)NC1CCCCC1 (stereo not given),-56,2,9.6*,.,.
COc1cc([N+](=O)[O-])ccc1NC(=O)CCCOc1ccccc1,-58,2,-2,-35,-9
COc1ccc(-c2[nH]ncc2Oc2ccccc2OC)c(O)c1,-100,0,-4,-9,5
Cc1cc(NS(=O)(=O)c2ccc(NC(=O)CCN3C(=O)c4ccccc4C3=O)cc2)no1,-16,2,-2,-28,-12
O=C1c2ccccc2C(=O)c2c1cccc2N1CCOCC1,.,1,1,57*,-20
COc1cc(C(=O)Nc2cc(-c3cn4cccnc4n3)ccc2C)cc(OC)c1OC,12,3,-3,.,.
O=C(NOC(=O)c1ccccc1Cl)c1cccs1,-57,-2,-2,-8,11
Cc1cccn2c(=O)c(C=NCCO)c(Nc3ccc(Cl)cc3)nc12,.,8.9*,0,.,.
Cc1cc(C(=O)COC(=O)c2ccc[nH]c2=O)c(C)n1C,32,3,1,-9,5
COc1ccc(CCNC(=O)CCc2ccc(S(=O)(=O)NC(C)C)cc2)cc1,71*,1,0,5,-3
C=C(CCC(=O)c1ccccc1)C(=O)c1ccccc1,.,-2,0,-29,31*
Cc1cc(C)cc(NC(=S)NCCCO)c1,-53,2,6,-36,8
CNC(=S)NNC(=O)c1sc2cc(C(F)(F)F)cnc2c1-c1cccnc1,0,0,-5,.,.
Cc1ccc(-c2nc(CSc3nc4ccccc4c(=O)n3C)cs2)cc1,-21,11*,3,-33,0
CCOC(=O)/C(C#N)=C1/C(=O)N(Cc2ccccc2)c2ccccc21,.,4,15*,.,.
CCOc1ccc(N=Cc2c(O)c3ccccc3oc2=O)cc1,0,2,1,-39,88*
COc1ccc(CN(C(=O)CSc2nnc(-c3ccccc3C)o2)c2ccc(F)cc2)cc1,-128,11*,4,-8,.
CCN(CC)C(=O)CSc1nc(N)c(C#N)c(-c2cccs2)c1C#N,38,1,-1,-37,.
O=[N+]([O-])c1ccc(-c2cnc(SC(c3ccccc3)c3ccccc3)[nH]2)cc1,.,9.5*,-3,-34,-2
